In ChEMBL document CHEMBL2046351, “Discovery of cyclic sulfone hydroxyethylamines as potent and selective β-site APP-cleaving enzyme 1 (BACE1) inhibitors: structure-based design and in vivo reduction of amyloid β-peptides” (J Med Chem, 2012):

Tests used:
[1] = Drug uptake in C57BL/6 mouse blood at 60 umol/kg, po dosed in HS15/propylenglycol/citrate buffer, pH 4.75, 50 mM (10/5/85, v/v/v) measured 1 hr post dosing by LC/MS/MS analysis; assay type: ADME, organism-based; settings: read-out: Drug uptake
Outline: (§1)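 Male C57BL/6 mice dosed by oral gavage, 10 mL/kg. Blood sampled 0.25, 0.5, 1, 2, 4, 6 h; brain at 1 and/or 4 h; n = 3 per time. Blood acetonitrile-precipitated, brain water-homogenized then precipitated; LC-MS/MS with weighted linear calibration.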

Brain [2] = assay: Drug uptake in C57BL/6 mouse brain at 6 umol/kg, po dosed in HS15/propylenglycol/citrate buffer, pH 4.75, 50 mM (10/5/85, v/v/v) measured 4 hrs post dosing by LC/MS/MS analysis; assay type: ADME, organism-based; settings: in vivo, pH 4.75, 4 h; outline: as §1
[3] = Ratio of drug uptake in brain to blood in C57BL/6 mouse at 6 umol/kg, po dosed in HS15/propylenglycol/citrate buffer, pH 4.75, 50 mM (10/5/85, v/v/v) measured 4 hrs post dosing by LC/MS/MS analysis; assay type: ADME, organism-based
Outline: (§2)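 Male C57BL/6 mice received the dose by oral gavage at 10 mL/kg. Blood and brain were collected at 1 and/or 4 h postdose. Brain was homogenised in water, and both matrices were extracted by acetonitrile precipitation and quantified by LC-MS/MS. The ratio is mean brain (nmol/g) over mean blood (nmol/mL) concentration, n = 3.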

[4] = Oral bioavailability in C57BL/6 mouse at 60 umol/kg dosed in HS15/propylenglycol/citrate buffer, pH 4.75, 50 mM (10/5/85, v/v/v) by LC/MS/MS analysis; assay type: ADME, organism-based; settings: in vivo
Outline: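 Oral gavage (10 mL/kg) to male C57BL/6 mice with iv reference segment (2 μmol/kg, NMP/blank plasma 10:90). Noncompartmental analysis of LC-MS/MS blood profiles, 1/Y weighting; %F = dose-normalized oral AUC / dose-normalized iv AUC × 100, assuming linear pharmacokinetics between doses.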

Brain [5] = assay: Drug uptake in C57BL/6 mouse brain at 6 umol/kg, po dosed in HS15/propylenglycol/citrate buffer, pH 4.75, 50 mM (10/5/85, v/v/v) measured 1 hr post dosing by LC/MS/MS analysis; assay type: ADME, organism-based; settings: in vivo, pH 4.75, 1 h; outline: as §1
[6] = Ratio of drug uptake in brain to blood in C57BL/6 mouse at 6 umol/kg, po dosed in HS15/propylenglycol/citrate buffer, pH 4.75, 50 mM (10/5/85, v/v/v) measured 1 hr post dosing by LC/MS/MS analysis; assay type: ADME, organism-based; outline: as §2
[7] = Drug uptake in C57BL/6 mouse blood at 6 umol/kg, po dosed in HS15/propylenglycol/citrate buffer, pH 4.75, 50 mM (10/5/85, v/v/v) measured 1 hr post dosing by LC/MS/MS analysis; assay type: ADME, organism-based; settings: read-out: Drug uptake; outline: as §1
Brain [8] = assay: Drug uptake in C57BL/6 mouse brain at 60 umol/kg, po dosed in HS15/propylenglycol/citrate buffer, pH 4.75, 50 mM (10/5/85, v/v/v) measured 1 hr post dosing by LC/MS/MS analysis; assay type: ADME, organism-based; settings: in vivo, pH 4.75, 1 h; outline: as §1
[9] = Ratio of drug uptake in brain to blood in C57BL/6 mouse at 60 umol/kg, po dosed in carboxymethyl cellulose 0.5% w/v in water/Tween 80 (99.5/0.5, v/v) measured 1 hr post dosing by LC/MS/MS analysis; assay type: ADME, organism-based; outline: as §1
[10] = Drug uptake in C57BL/6 mouse blood at 2 umol/kg, iv dosed in N-methyl pyrrolidone/blank plasma (10:90 v/v) measured 4 hrs post dosing by LC/MS/MS analysis; assay type: ADME, organism-based; settings: read-out: Drug uptake
Outline: (§3)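 Male C57BL/6 mice, saphenous vein injection under light anesthesia, 5 mL/kg. Blood at 5, 30 min and 1, 2, 4, 6, 8 h; brain at 5 min, 1, 4, 8 h; n = 3/time. LC-MS/MS after acetonitrile precipitation (brain water-homogenized). Noncompartmental analysis, 1/Y weighting, terminal slope from ≥3 points.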

[11] = AUC (0 to infinity) in C57BL/6 mouse at 6 umol/kg, po dosed in carboxymethyl cellulose 0.5% w/v in water/Tween 80 (99.5/0.5, v/v) by LC/MS/MS analysis; assay type: ADME, organism-based; set-up: dose 6 umol/kg, time infinity, route oral; settings: in vivo
Outline: (§4)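 Male C57BL/6 mice were dosed by oral gavage at 10 mL/kg. Blood was sampled at 0.25, 0.5, 1, 2, 4 and 6 h postdose, extracted by acetonitrile precipitation and quantified by LC-MS/MS (typical LLOQ 0.4 ng/mL). AUCinf was obtained by noncompartmental analysis of concentration–time profiles, weighting 1/Y, with at least three terminal log-linear points.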

[12] = Drug uptake in C57BL/6 mouse blood at 60 umol/kg, po dosed in carboxymethyl cellulose 0.5% w/v in water/Tween 80 (99.5/0.5, v/v) measured 1 hr post dosing by LC/MS/MS analysis; assay type: ADME, organism-based; settings: read-out: Drug uptake; outline: as §1
[13] = Drug uptake in C57BL/6 mouse blood at 6 umol/kg, po dosed in carboxymethyl cellulose 0.5% w/v in water/Tween 80 (99.5/0.5, v/v) measured 1 hr post dosing by LC/MS/MS analysis; assay type: ADME, organism-based; settings: read-out: Drug uptake; outline: as §1
MDR1 (human) = assay: Efflux ratio of permeability from basolateral to apical over apical to basolateral side of MDCK cells expressing human MDR1 at 5 uM after 2 hrs by LC/MS analysis; assay type: ADME, cell-based, Canis lupus familiaris; settings: dog
Outline: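 MDCK cells retrovirally transduced with human MDR1, seeded on transwells ≥3 days; bidirectional transport at 5 μM, 2 h, 37 °C, LC/MS quantitation. Papp = (dQ/dt)/(A·C0), A 0.11 cm2; ER = Papp B>A / Papp A>B. Means of at least three experiments.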

[14] = Ratio of drug uptake in brain to blood in C57BL/6 mouse at 2 umol/kg, iv dosed in N-methyl pyrrolidone/blank plasma (10:90 v/v) measured 1 hr post dosing by LC/MS/MS analysis; assay type: ADME, organism-based; outline: as §3
[15] = Drug uptake in C57BL/6 mouse blood at 60 umol/kg, po dosed in carboxymethyl cellulose 0.5% w/v in water/Tween 80 (99.5/0.5, v/v) measured 4 hrs post dosing by LC/MS/MS analysis; assay type: ADME, organism-based; settings: read-out: Drug uptake; outline: as §1
[16] = AUC (0 to infinity) in C57BL/6 mouse at 60 umol/kg, po dosed in carboxymethyl cellulose 0.5% w/v in water/Tween 80 (99.5/0.5, v/v) by LC/MS/MS analysis; assay type: ADME, organism-based; set-up: dose 60 umol/kg, route oral, time infinity; settings: in vivo; outline: as §4
[17] = Ratio of drug uptake in brain to blood in C57BL/6 mouse at 60 umol/kg, po dosed in carboxymethyl cellulose 0.5% w/v in water/Tween 80 (99.5/0.5, v/v) measured 4 hrs post dosing by LC/MS/MS analysis; assay type: ADME, organism-based; outline: as §1
Brain [18] = assay: Drug uptake in C57BL/6 mouse brain at 6 umol/kg, po dosed in carboxymethyl cellulose 0.5% w/v in water/Tween 80 (99.5/0.5, v/v) measured 1 hr post dosing by LC/MS/MS analysis; assay type: ADME, organism-based; settings: in vivo; outline: as §1
Brain [19] = assay: Drug uptake in C57BL/6 mouse brain at 2 umol/kg, iv dosed in N-methyl pyrrolidone/blank plasma (10:90 v/v) measured 4 hrs post dosing by LC/MS/MS analysis; assay type: ADME, organism-based; settings: in vivo; outline: as §3

| concentration at 1 h [1] | Drug uptake (Brain [2]) | Kp at 4 h [3] | bioavailability [4] | Drug uptake (Brain [5]) | Kp at 1 h [6] | concentration at 1 h [7] | Drug uptake (Brain [8]) | Kp at 1 h [9] | concentration at 4 h [10] | AUC(0-inf) [11] | concentration at 1 h [12] | concentration at 1 h [13] | efflux ratio at 2 h, 5 µM (MDR1 (human)) | Kp at 1 h [14] | concentration at 4 h [15] | AUC(0-inf) [16] | Kp at 4 h [17] | Drug uptake (Brain [18]) | Drug uptake (Brain [19]) | Compound |
| --- | --- | --- | --- | --- | --- | --- | --- | --- | --- | --- | --- | --- | --- | --- | --- | --- | --- | --- | --- | --- |
| 470 nM | 0.01 nmol/g | 0.3 | 33% | 0.02 nmol/g | 0.3 | 60 nM | 0.23 nmol/g |  |  |  |  |  |  |  |  |  |  |  |  | CC(C)(C)c1cccc(CN[C@H]2CS(=O)(=O)C[C@@H](Cc3cc(F)c(N)c(OC(C(F)(F)F)C(F)(F)F)c3)[C@@H]2O)c1 |
|  |  |  |  |  |  |  |  | 0.3 | 10 nM | 0.466 µM·h | 4100 nM | 30 nM | 5 | 1.8 | 1860 nM | 14.8 µM·h | 0.3 | 0.08 nmol/g | 0.01 nmol/g | CC(C)(C)c1cccc(CN[C@H]2CS(=O)(=O)C[C@@H](Cc3cc(F)c(N)c(OCC(F)(F)F)c3)[C@@H]2O)c1 |
